Here are results for ten compounds from ChEMBL document CHEMBL4422700, “Trichothecenes from a Soil-Derived Trichoderma brevicompactum” (J Nat Prod, 2019).

What is called MIC is the lowest concentration that inhibits growth of the organism. What is called IC50 is the concentration needed to halve the response being measured.

Converted amounts (≈) assume the structure as drawn. The source made the active and inactive calls. No cut-off for these calls is given here.

The test system of test [1] is Nannizzia gypsea. In words: Antifungal activity against Microsporum gypseum by colorimetric broth microdilution method. The test is classed as functional. In general terms: In broth dilution the organism is exposed to a series of concentrations in liquid medium.
Test [2] concerns Plasmodium falciparum. In words: Antimalarial activity against multidrug-resistant Plasmodium falciparum K1 infected in erythrocytes assessed as reduction in [3H]-hypoxanthine incorporation incubated for 24 hrs before [3H]-hypoxanthine addition and measured after 24 hrs by microplate scintillation counting based microculture radioisotope technique. Type of test: functional, organism-based. The essentials:
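Ring-stage K1 culture in RPMI-1640 at 1.5% erythrocyte suspension and 1% parasitaemia, exposed to test solution at 37 °C under CO2 for 24 h. 3H-hypoxanthine (0.5 μCi per well) was then added and incubation continued 24 h. Incorporation was read by scintillation counting; % growth = CPM treated/CPM untreated × 100. Dihydroartemisinin served as standard.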

Test [3] relates to Cryptococcus neoformans. The experiment in a line: Antifungal activity against flucytosine-resistant, Cryptococcus neoformans ATCC 90113 by colorimetric broth microdilution method. The test is classed as functional.
Test [4] concerns Candida albicans. The experiment in a line: Antifungal activity against Candida albicans NCPF3153 by colorimetric broth microdilution method. The test is classed as functional.
Test [5] has as its system KB. The experiment in a line: Cytotoxicity against human KB cells assessed as reduction in cell viability by resazurin microplate assay. The test is classed as functional, cell-based. In a few lines: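 KB cells tested by resazurin microplate assay. Ellipticine served as positive control.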
The subject of test [6] is Vero. In words: Cytotoxicity against African green monkey Vero cells assessed as reduction in cell viability by resazurin microplate assay. The test is classed as cell-based, Chlorocebus sabaeus. The essentials:
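Vero (African green monkey kidney fibroblast) cells, run in triplicate. Ellipticine served as positive control.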
(Resazurin is reduced to fluorescent resorufin, in cell work by metabolically active cells.)

The mark [7] stands for this setting: Plasmodium falciparum, K1, read-out: IC50.

With `CC(=O)O[C@@H]1C[C@H]2O[C@@H]3C[C@H](CO)CC[C@]3(C)[C@]1(C)[C@]21CO1`, the MIC entry in test [1], in test [3] and in test [4] was “inactive” in each case. Moreover, the IC50 entry in test [2] is “Not Active”; in test [5] (kb) it was 116 µM; in test [6] (vero), 45.9 µM.
Take `Cc1c2ccncc2c(C)c2c1[nH]c1ccccc12` [ELLIPTECINE]: the IC50 in test [6] (Chlorocebus sabaeus, Vero) turned out to be 4.1 µM.
`C[C@@H]1[C@H](O)[C@@H](C)/C=C/C=C/C=C/C=C/C=C/C=C/C=C/[C@H](O[C@@H]2O[C@H](C)[C@@H](O)[C@H](N)[C@@H]2O)C[C@@H]2O[C@](O)(C[C@@H](O)C[C@@H](O)[C@H](O)CC[C@@H](O)C[C@@H](O)CC(=O)O[C@H]1C)C[C@H](O)[C@H]2C(=O)O` [AMPHOTERICIN B]: the MIC in test [3] came out at 0.25 µg/mL (≈ 0.271 µM); in test [4], 0.5 µg/mL (≈ 0.541 µM).
In the case of `CC(=O)O[C@@H]1C[C@H]2O[C@@H]3C=C(C)CC[C@]3(C)[C@]1(C)[C@]21CO1`, the IC50 in test [2] (read-out: IC50) is 0.1 µM; in test [5] (kb) it was 2.4 µM; in test [6] (vero) it was 0.4 µM.
Regarding `CC1=C[C@H]2O[C@@H]3C[C@@H](O)[C@](C)([C@@]2(C)CC1)[C@]31CO1` [TRICHODERMOL], in test [1], the MIC result is “inactive”. The IC50 is 7.1 µM in test [2] (read-out: IC50), 16.1 µM in test [5] (kb) and 6.9 µM in test [6] (vero).
In test [1], `Clc1ccc(COC(Cn2ccnc2)c2ccc(Cl)cc2Cl)c(Cl)c1` (configuration not stated) [MICONAZOLE] gave an MIC of 1 µg/mL (≈ 2.4 µM).
In the case of `CC(=O)O[C@@H]1C[C@H]2O[C@@H]3C=C(CO)CC[C@]3(C)[C@]1(C)[C@]21CO1`, the MIC result in test [1] was “inactive”. For the same compound, the IC50 in test [2] (read-out: IC50) amounted to 8.8 µM; in test [5] (kb), 20.6 µM; in test [6] (vero), 7.8 µM.
Regarding `CC(=O)O[C@@H]1C[C@H]2O[C@@H]3C=C(C=O)CC[C@]3(C)[C@]1(C)[C@]21CO1`, the MIC result in test [1] was “inactive”. For the same compound, the figures for the IC50 in test [2] (read-out: IC50), in test [5] (kb) and in test [6] (vero) were 9.6 µM, 3.7 µM and 9.9 µM, respectively.
As for `CC1=C[C@]23O[C@@H]4C[C@@H](O)[C@](C)([C@@]2(C)CC1)[C@]4(CO)O3`, the MIC result in test [1] was “inactive”. The IC50 is 7.4 µM in test [2] (setting [7]); 44.7 µM in test [5] (Homo sapiens, KB); 15.3 µM in test [6] (Chlorocebus sabaeus, Vero). In addition, the MIC in test [3] and in test [4] was 16 µg/mL (≈ 60.1 µM) each time.
With `C[C@H]1C(O)O[C@@H]2O[C@@]3(C)CC[C@H]4[C@H](C)CCC1C24OO3` (some centres not stated), the IC50 in test [2] (setting [7]) worked out at 0.0022 µM.
